The record followed here is ChEMBL document CHEMBL4706650, “Discovery of a Novel and Brain-Penetrant O-GlcNAcase Inhibitor via Virtual Screening, Structure-Based Analysis, and Rational Lead Optimization” (J Med Chem, 2021).

Usually IC50 stands for the concentration that inhibits the measured activity by half. Lower therefore signals greater potency. The term inhibition denotes the percentage by which the read-out fell short of the control. Usually EC50 stands for the midpoint of the concentration-response curve. The fraction unbound is free concentration divided by total concentration. Higher therefore signals weak binding. Broadly, the Emax is the maximal effect, on the per cent scale that the assay sets.

For data set [1], the target named is T1, Protein O-GlcNAcase (Homo sapiens, UniProt O60502).
T1 sequence (O60502 whole entry): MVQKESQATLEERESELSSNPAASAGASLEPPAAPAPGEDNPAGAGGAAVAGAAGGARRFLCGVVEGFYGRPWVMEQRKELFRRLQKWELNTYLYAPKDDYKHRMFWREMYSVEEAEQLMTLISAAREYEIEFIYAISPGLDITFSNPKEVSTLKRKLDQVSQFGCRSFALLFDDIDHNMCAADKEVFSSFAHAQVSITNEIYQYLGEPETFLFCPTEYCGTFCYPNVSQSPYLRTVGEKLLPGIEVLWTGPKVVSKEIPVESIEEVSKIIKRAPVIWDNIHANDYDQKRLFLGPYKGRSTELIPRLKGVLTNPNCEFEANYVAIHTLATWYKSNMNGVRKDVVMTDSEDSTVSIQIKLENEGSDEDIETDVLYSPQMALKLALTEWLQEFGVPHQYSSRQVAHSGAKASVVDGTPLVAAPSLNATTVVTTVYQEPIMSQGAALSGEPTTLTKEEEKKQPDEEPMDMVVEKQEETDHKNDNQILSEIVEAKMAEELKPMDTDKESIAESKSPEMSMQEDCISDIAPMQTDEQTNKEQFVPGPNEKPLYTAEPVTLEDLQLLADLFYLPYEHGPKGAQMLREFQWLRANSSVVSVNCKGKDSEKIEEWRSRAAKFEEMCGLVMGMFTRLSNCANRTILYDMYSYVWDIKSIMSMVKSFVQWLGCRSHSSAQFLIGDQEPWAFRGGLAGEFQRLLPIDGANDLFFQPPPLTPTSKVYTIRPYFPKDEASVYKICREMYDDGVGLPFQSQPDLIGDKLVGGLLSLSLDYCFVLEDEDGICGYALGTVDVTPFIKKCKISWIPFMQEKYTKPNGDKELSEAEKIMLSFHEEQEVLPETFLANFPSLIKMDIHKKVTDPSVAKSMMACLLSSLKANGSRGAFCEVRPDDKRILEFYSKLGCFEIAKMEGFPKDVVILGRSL
The experiment in a line: Inhibition of full-length human OGA expressed in Expi293 (HEK293) cells using 4-methylumbelliferyl-N-acetyl-beta-D-glucosaminide dihydrate as fluorogenic substrate preincubated with enzyme followed by substrate addition and measured every 5 mins for 60 mins by fluorescence based analysis. A digest of the protocol:
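Human OGA, FLAG-tagged full length from transfected Expi293 cells, purified by anti-FLAG agarose and gel filtration, 1 nM. Buffer 50 mM NaH2PO4, 100 mM NaCl, 0.01% BSA, 0.01% Tween 20, 1 mM DTT, pH 7.4; 2 mM substrate added to start after compound, RT. Ex 355/em 460 nm; 0% control enzyme+DMSO, 100% no enzyme; IC50 by variable-slope sigmoidal fit.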

The target of data set [2] is T2, Protein O-GlcNAcase (Homo sapiens) (UniProt O60502).
T2 sequence (whole entry): T1 sequence (O60502 whole entry)
The experiment in a line: Competitive inhibition of full-length human OGA expressed in Expi293 (HEK293) cells assessed as increase in Km of substrate using varying concentrations of 4-methylumbelliferyl-N-acetyl-beta-D-glucosaminide dihydrate as fluorogenic substrate at 0.48 to 60 nM measured for 60 mins by fluorescence based analysis. As to conditions: dose 0.48-60 nM. A digest of the protocol: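 Full-length human OGA (FLAG-purified, gel filtration) at 1 nM final, in 50 mM NaH2PO4, 100 mM NaCl, 0.01% BSA, 0.01% Tween 20, 1 mM DTT, pH 7.4. Substrate serially diluted 2-fold from 2 mM at several inhibitor levels. Fluorescence read over 60 min (ex 355/em 460 nm); Vmax and Km from Michaelis–Menten nonlinear fit.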

Data set [3] has as its target T2, Protein O-GlcNAcase (Homo sapiens). Kind of data set: Inhibition of full-length human OGA expressed in Expi293 (HEK293) cells using 4-methylumbelliferyl-N-acetyl-beta-D-glucosaminide dihydrate as fluorogenic substrate at 10 uM preincubated with enzyme followed by substrate addition and measured every 5 mins for 60 mins by fluorescence based analysis.
The species named for the next data set is Homo sapiens. The experiment in a line: Inhibition of human placental beta-hexosaminidase using 4-methylumbelliferyl-N-acetyl-beta-D-glucosaminide dihydrate as fluorogenic substrate at 10 uM preincubated with enzyme followed by substrate addition and measured every 5 mins for 60 mins by fluorescence based analysis. Type of data set: tissue-based. As to conditions: Placenta.

For data set [4], the target named is T1, Protein O-GlcNAcase. Kind of data set: Inhibition of OGA in human SH-SY5Y cells assessed as increase in O-GIcNAcylated protein levels incubated for 48 hrs by in-cell Western assay. Type of data set: cell-based. In outline: (§1)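 SH-SY5Y cells seeded ~1.8 × 10⁴/well on poly-D-lysine, compound for 48 h at 37 °C. Methanol fixation, 0.1% Triton X-100 permeabilization, blocking, then Alexa Fluor 700-labelled anti-O-GlcNAc RL2 (1:500, 60 min RT). Infrared imaging of integrated fluorescence, normalized to DMSO (100%) and medium (0%); EC50 as curve inflection point, Emax as maximal % increase.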

A short description of data set [5]: Inhibition of human placental beta-hexosaminidase using 4-methylumbelliferyl-N-acetyl-beta-D-glucosaminide dihydrate as fluorogenic substrate preincubated with enzyme followed by substrate addition and measured every 5 mins for 60 mins by fluorescence based analysis. Type of data set: tissue-based, Placenta. A digest of the protocol: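 Placental β-hexosaminidase at 10 μunits/mL in 50 mM NaH2PO4, 100 mM NaCl, 0.01% BSA, 0.01% Tween 20, 1 mM DTT, pH 7.4. Compound added before 2 mM substrate, room temperature. Fluorescence ex 355/em 460 nm; inhibition versus enzyme+DMSO (0%) and no-enzyme (100%) wells; IC50 from variable-slope sigmoidal regression.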

Data set [6] in a line: Unbound drug level in C57BL/6J mouse plasma at 30 mg/kg, po by equilibrium dialysis method. Type of data set: ADME, organism-based. A digest of the protocol:
(§2)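 Unbound fraction in mouse plasma and brain determined by equilibrium dialysis, with the fractions used to correct total plasma and brain levels after a 30 mg/kg oral dose in 0.5% methylcellulose.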
(In general: Equilibrium dialysis compares concentrations on both sides of a semipermeable membrane.)

Data set [7] deals with T2, Protein O-GlcNAcase (Homo sapiens). The experiment in a line: Inhibition of OGA in human SH-SY5Y cells assessed as increase in O-GIcNAcylated protein levels incubated for 48 hrs by in-cell Western assay relative to control. Type of data set: cell-based. In outline: as §1
Data set [8] in a line: Drug level in C57BL/6J mouse plasma at 30 mg/kg, po after 1 hrs by LC/MS-MS analysis. Type of data set: ADME, organism-based. In outline:
(§3)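 Suspension in 0.5% (w/v) methylcellulose dosed orally at 30 mg/kg to C57Bl/6J mice (n = 3). Blood and brain taken at 0.5 and 1 h; plasma by centrifugation, brain homogenized in saline. Acetonitrile deproteinization with internal standard, supernatant diluted in 0.2% formic acid/10 mM ammonium formate (pH 3), LC/MS/MS quantitation.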

A short description of data set [9]: Drug level in C57BL/6J mouse brain at 30 mg/kg, po after 0.5 hrs by LC/MS-MS analysis. As to conditions: read-out: Drug uptake. In kind it is ADME, organism-based. In outline: as §3
A short description of data set [10]: Drug level in C57BL/6J mouse plasma at 30 mg/kg, po after 0.5 hrs by LC/MS-MS analysis. Type of data set: ADME, organism-based. A digest of the protocol: as §3
Data set [11] is described as follows: Unbound brain-to-plasma concentration ratio in C57BL/6J mouse at 30 mg/kg, po after 0.5 hrs by equilibrium dialysis. Type of data set: ADME, organism-based. As to conditions: read-out: K(p,uu,brain). A digest of the protocol:
(§4)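 Oral dose of 30 mg/kg in 0.5% methylcellulose to C57Bl/6J mice (n = 3); plasma and brain levels at 0.5 and 1 h by LC/MS/MS. Unbound fractions in plasma and brain by equilibrium dialysis; Kp,uu = (fu,brain × Cbrain)/(fu,plasma × Cplasma).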

The nature of data set [12]: Unbound drug level in C57BL/6J mouse brain at 30 mg/kg, po by equilibrium dialysis method. Type of data set: ADME, organism-based. In outline: as §2
Data set [13] in a line: Drug level in C57BL/6J mouse brain at 30 mg/kg, po after 1 hrs by LC/MS-MS analysis. In kind it is ADME, organism-based. As to conditions: read-out: Drug uptake. In outline: as §3
Data set [14] in a line: Unbound brain-to-plasma concentration ratio in C57BL/6J mouse at 30 mg/kg, po after 1 hrs by equilibrium dialysis. Type of data set: ADME, organism-based. Conditions: read-out: K(p,uu,brain). In outline:
as §4

Activity calls are given as the source filed them. The calls are words filed in the database; no cut-off is given here. Where only a bound is given, the exact number is not on record here.

`COC1CCN(c2ccnc(NCCc3ccccc3)n2)CC1` displayed an IC50 against Protein O-GlcNAcase [1] of 970 nM. This lies in the sub-micromolar range.
`CC1CCN(c2ccnc(NCCc3ccccc3)n2)CC1` came in with an IC50 at Protein O-GlcNAcase [1] of 24 nM. Moreover, the inhibition entry in data set [2] was “Active”.
On Protein O-GlcNAcase [1], `CC1CCN(c2ccnc(NCCc3cccnc3)n2)CC1` returned an IC50 of 31 nM.
Same read-out and setting: to `c1ccc(CCNc2nccc(N3CCOCC3)n2)cc1` belongs 4700 nM; to `OC1CCN(c2ccnc(NCCc3ccccc3)n2)CC1`, over 10000 nM; to `CC1CCN(c2ccnc(NCc3cccnc3)n2)CC1`, 18 nM.
`CC1CCN(c2ccnc(NC(C)CN3CCN(C)CC3)n2)CC1` (centres undefined) registered an IC50 against Protein O-GlcNAcase [1] of 41 nM. The compound further gave an inhibition in data set [3] of over 50%. Further, the inhibition result in the data set listed under Homo sapiens was “inactive”.
In the case of `CC1CCN(c2ccnc(NCCc3ccccn3)n2)CC1`, half-maximal inhibition against Protein O-GlcNAcase [1] (IC50) was put at 360 nM.
As for `CC1CCN(c2ccnc(NCc3cn(C)cn3)n2)CC1` [TP-040], at Protein O-GlcNAcase [4], the EC50 came to 450 nM. Also, the IC50 is over 10000 nM in data set [5] and 46 nM on Protein O-GlcNAcase [1]. Besides, the fraction unbound in [6] came to 0.53; in [12] it was 0.14. Further, the maximum response (Emax) in data set [7] turned out to be 143%. Besides, the concentration at 1 h in data set [8] worked out at 1900 ng/mL; in data set [13], 2600 ng/g. The concentration at 0.5 h was found to be 2700 ng/g in data set [9] and 2800 ng/mL in [10]. Besides, the Kp uu at 0.5 h in [11] amounted to 0.25. The Kp uu at 1 h in data set [14] was determined as 0.36.
As to `CN1CCN(c2ccnc(NCCc3ccccc3)n2)CC1` [TP-040n], on Protein O-GlcNAcase [1], the IC50 was over 10000 nM.
